Molecules are shown by their SMILES. Values after ≈ are worked out from the molar mass of the structure shown.

For orientation: MIC means the lowest concentration found to suppress growth. A low value points to a more susceptible organism.

Assay type in all cases: functional
The test system of test [1] is Staphylococcus aureus. Description: Antibacterial activity against tetracycline-susceptible Staphylococcus aureus ATCC 13709 Smith isolate SA100. The procedure, abridged:
(§1)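 Broth microdilution MIC following CLSI methods in cation-adjusted Mueller Hinton broth, prepared fresh and held at 4 °C before testing. Defibrinated horse blood added to the medium where appropriate. Runs accepted when quality control ranges for comparator antibiotics and ATCC QC strains were met.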

The test system of test [2] is Staphylococcus aureus. Briefly: Antibacterial activity against tetracycline-resistant Staphylococcus aureus isolate SA161 expressing TetM gene. The procedure, abridged:
as §1

Test [3] deals with Staphylococcus aureus. Description: Antibacterial activity against tetracycline-resistant Staphylococcus aureus isolate SA158 expressing TetK gene.
In test [4] the test system is Streptococcus pneumoniae. Description: Antibacterial activity against Streptococcus pneumoniae ATCC 49619 isolate 106. The procedure, abridged: (§2)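 MIC by broth microdilution in liquid medium per CLSI, in cation-adjusted Mueller Hinton broth made fresh and held at 4 °C before testing. Horse blood (defibrinated) added to the medium where appropriate. Runs were accepted only when the comparator antibiotics and ATCC QC strains fell within their recommended ranges.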

For test [5], the system named is Streptococcus pneumoniae. Description: Antibacterial activity against tetracycline-resistant Streptococcus pneumoniae isolate 160 expressing tetM gene.
Test [6] concerns Escherichia coli. Description: Antibacterial activity against Escherichia coli ATCC 25922 isolate 107. The procedure, abridged: as §2
Test [7] deals with Escherichia coli. Description: Antibacterial activity against Escherichia coli isolate EC155 expressing tetA gene. The procedure, abridged:
as §2

For another test, the system named is Klebsiella pneumoniae. Briefly: Antibacterial activity against Klebsiella pneumoniae ATCC 13883. The procedure, abridged: as §2
For test [8], the system named is Staphylococcus aureus. Description: Antibacterial activity against Staphylococcus aureus ATCC 13709 infected in CD-1 mouse assessed as increase in survival at 3 mg/kg, iv administered as single dose 1 hr post infection measured after 48 hrs post infection. The procedure, abridged:
(§3)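 Mouse septicemia screen: S. aureus grown to log phase, diluted in 5% mucin to give 90% mortality within 48 h, inoculum 1.98 × 10⁶ CFU/mouse, 0.5 mL intraperitoneal into female CD-1 mice (18−20 g). Six mice per group. Single 30 mg/kg oral gavage or 3 mg/kg IV dose 1 h post infection. Infection controls received sterile water vehicle. Survival recorded at 48 h.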

Test [9] has as its system Staphylococcus aureus. Briefly: Antibacterial activity against Staphylococcus aureus ATCC 13709 infected in CD-1 mouse assessed as increase in survival at 30 mg/kg, po administered as single dose 1 hr post infection measured after 48 hrs post infection. The procedure, abridged: as §3
Test [10] concerns Staphylococcus aureus. Briefly: Antibacterial activity against Staphylococcus aureus ATCC 13709 infected in po dosed CD-1 mouse assessed as increase in survival administered as single dose 1 hr post infection measured after 48 hrs post infection. Conditions: ATCC 13709, po, read-out: PD50.

Take `CN(C)[C@@H]1C(O)=C(C(N)=O)C(=O)[C@@]2(O)C(O)=C3C(=O)c4c(O)c(NS(C)(=O)=O)cc(F)c4C[C@H]3C[C@@H]12`: the MIC with Staphylococcus aureus [1] is 0.13 µg/mL (≈ 0.247 µM); in the test on Staphylococcus aureus [2], 0.25 µg/mL (≈ 0.476 µM); with Staphylococcus aureus [3] it was 4 µg/mL (≈ 7.61 µM); against Streptococcus pneumoniae [4] it was 0.016 µg/mL (≈ 0.0304 µM); against Streptococcus pneumoniae [5] it was 0.016 µg/mL (≈ 0.0304 µM); against Escherichia coli [6] it was 0.25 µg/mL (≈ 0.476 µM). The MIC against Escherichia coli [7] was > 32 µg/mL; with Klebsiella pneumoniae it was 2 µg/mL (≈ 3.81 µM). Besides, the survival at 3 mg/kg in the test with Staphylococcus aureus [8] came out at 100%. For the same molecule, in the test on Staphylococcus aureus [9], the survival at 30 mg/kg came to 50%. Further, in the test with Staphylococcus aureus [10], the ED50 was > 30 mg/kg.
In the case of `CN(C)[C@@H]1C(O)=C(C(N)=O)C(=O)[C@@]2(O)C(O)=C3C(=O)c4c(O)c(Nc5ccncn5)cc(F)c4C[C@H]3C[C@@H]12`, the MIC came to 0.25 µg/mL (≈ 0.476 µM) in the test with Staphylococcus aureus [1]; 2 µg/mL (≈ 3.81 µM) in the test on Staphylococcus aureus [2]; 2 µg/mL (≈ 3.81 µM) in the test on Staphylococcus aureus [3]; 0.063 µg/mL (≈ 0.12 µM) in the test with Streptococcus pneumoniae [4]; 0.5 µg/mL (≈ 0.951 µM) in the test with Streptococcus pneumoniae [5]; 2 µg/mL (≈ 3.81 µM) against Escherichia coli [6]. Also, the MIC is > 32 µg/mL with Escherichia coli [7] and 8 µg/mL (≈ 15.2 µM) with Klebsiella pneumoniae.
In the case of `CN(C)[C@@H]1C(O)=C(C(N)=O)C(=O)[C@@]2(O)C(O)=C3C(=O)c4c(O)c(NCCNC(C)(C)C)cc(F)c4C[C@H]3C[C@@H]12`, the MIC in the test on Staphylococcus aureus [1] was determined as 1 µg/mL (≈ 1.83 µM); in the test on Staphylococcus aureus [2], 4 µg/mL (≈ 7.32 µM); against Staphylococcus aureus [3] it was 1 µg/mL (≈ 1.83 µM); against Streptococcus pneumoniae [4] it was 0.125 µg/mL (≈ 0.229 µM); against Streptococcus pneumoniae [5], 0.25 µg/mL (≈ 0.457 µM); in the test with Escherichia coli [6] it was 2 µg/mL (≈ 3.66 µM). Moreover, the results for the MIC in the test with Escherichia coli [7] and against Klebsiella pneumoniae were 16 µg/mL (≈ 29.3 µM) and 8 µg/mL (≈ 14.6 µM), respectively.
Regarding `CCCNc1cc(F)c2c(c1O)C(=O)C1=C(O)[C@]3(O)C(=O)C(C(N)=O)=C(O)[C@@H](N(C)C)[C@@H]3C[C@@H]1C2`, the MIC in the test on Staphylococcus aureus [1] was found to be 0.5 µg/mL (≈ 1.02 µM); in the test with Staphylococcus aureus [2], 0.5 µg/mL (≈ 1.02 µM); against Staphylococcus aureus [3], 0.5 µg/mL (≈ 1.02 µM); against Streptococcus pneumoniae [4], 1 µg/mL (≈ 2.04 µM); in the test with Streptococcus pneumoniae [5] it was 4 µg/mL (≈ 8.17 µM); with Escherichia coli [6], 32 µg/mL (≈ 65.4 µM). In addition, the MIC against Escherichia coli [7] and against Klebsiella pneumoniae was > 32 µg/mL throughout.
Regarding `CN(C)[C@@H]1C(O)=C(C(N)=O)C(=O)[C@@]2(O)C(O)=C3C(=O)c4c(O)c(NCC(C)(C)C)cc(F)c4C[C@H]3C[C@@H]12`, the MIC was 0.25 µg/mL (≈ 0.483 µM) in the test on Staphylococcus aureus [1]; 2 µg/mL (≈ 3.86 µM) against Staphylococcus aureus [2]; 0.25 µg/mL (≈ 0.483 µM) in the test with Staphylococcus aureus [3]; 4 µg/mL (≈ 7.73 µM) in the test on Streptococcus pneumoniae [4]; 16 µg/mL (≈ 30.9 µM) in the test on Streptococcus pneumoniae [5]; > 32 µg/mL against Escherichia coli [6]. The MIC with Escherichia coli [7] and in the test with Klebsiella pneumoniae was > 32 µg/mL each time.
For `CN(C)[C@@H]1C(O)=C(C(N)=O)C(=O)[C@@]2(O)C(O)=C3C(=O)c4c(O)c(CNCC(C)(C)C)cc(F)c4C[C@H]3C[C@@H]12`, the MIC in the test with Staphylococcus aureus [1] was 2 µg/mL (≈ 3.76 µM); in the test on Staphylococcus aureus [2], 4 µg/mL (≈ 7.52 µM); in the test on Staphylococcus aureus [3] it was 2 µg/mL (≈ 3.76 µM); against Streptococcus pneumoniae [4], 0.25 µg/mL (≈ 0.47 µM); against Streptococcus pneumoniae [5] it was 0.25 µg/mL (≈ 0.47 µM); against Escherichia coli [6] it was 4 µg/mL (≈ 7.52 µM). In addition, the values for the MIC in the test on Escherichia coli [7] and with Klebsiella pneumoniae were 16 µg/mL (≈ 30.1 µM) and 8 µg/mL (≈ 15 µM), respectively.
With `CN(C)[C@@H]1C(O)=C(C(N)=O)C(=O)[C@@]2(O)C(O)=C3C(=O)c4c(O)c(CNC(=O)CNC(C)(C)C)cc(F)c4C[C@H]3C[C@@H]12`, the MIC was 16 µg/mL (≈ 27.8 µM) in the test on Staphylococcus aureus [1]; > 32 µg/mL with Staphylococcus aureus [2]; 16 µg/mL (≈ 27.8 µM) in the test on Staphylococcus aureus [3]; 0.5 µg/mL (≈ 0.87 µM) in the test with Streptococcus pneumoniae [4]; 4 µg/mL (≈ 6.96 µM) against Streptococcus pneumoniae [5]; 32 µg/mL (≈ 55.7 µM) in the test with Escherichia coli [6]. In addition, the MIC in the test on Escherichia coli [7] and in the test with Klebsiella pneumoniae was > 32 µg/mL in each case.
In the case of `CN(C)[C@@H]1C(O)=C(C(N)=O)C(=O)[C@@]2(O)C(O)=C3C(=O)c4c(O)c(NC(=O)[C@@H]5CCCN5)cc(F)c4C[C@H]3C[C@@H]12`, the MIC in the test with Staphylococcus aureus [1] worked out at 0.25 µg/mL (≈ 0.459 µM); in the test on Staphylococcus aureus [2] it was 0.5 µg/mL (≈ 0.918 µM); with Staphylococcus aureus [3] it was 0.5 µg/mL (≈ 0.918 µM); against Streptococcus pneumoniae [4], 0.016 µg/mL (≈ 0.0294 µM); with Streptococcus pneumoniae [5], 0.016 µg/mL (≈ 0.0294 µM); in the test with Escherichia coli [6], 1 µg/mL (≈ 1.84 µM). The MIC stood at 16 µg/mL (≈ 29.4 µM) against Escherichia coli [7] and 1 µg/mL (≈ 1.84 µM) in the test on Klebsiella pneumoniae. For the same molecule, the survival at 3 mg/kg in the test on Staphylococcus aureus [8] was found to be 100%. The survival at 30 mg/kg in the test on Staphylococcus aureus [9] is 0%.
On to `CN(C)[C@@H]1C(O)=C(C(N)=O)C(=O)[C@@]2(O)C(O)=C3C(=O)c4c(O)c(NC(=O)CN5CCCC5)cc(F)c4C[C@H]3C[C@@H]12` [ERAVACYCLINE], for which the MIC in the test on Staphylococcus aureus [1], in the test on Staphylococcus aureus [2], against Staphylococcus aureus [3], against Streptococcus pneumoniae [4], against Streptococcus pneumoniae [5] and with Escherichia coli [6] was 0.016 µg/mL (≈ 0.0286 µM) throughout. Also, the MIC came out at 1 µg/mL (≈ 1.79 µM) in the test on Escherichia coli [7] and 0.125 µg/mL (≈ 0.224 µM) in the test with Klebsiella pneumoniae.
